Assay outcomes deposited in PubChem BioAssay by several laboratories.
LEDGF integ inh: blocks HIV-1 LEDGF/p75-dependent DNA integration | TR-FRET IN-LEDGF/p75 DNA integration, Eu/Cy5 | inhibition, % at 3.7 µM | 370,000 tested, 0.64% active | AID 743269;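 active = inhibition above the screen-wide mean plus 3 SD, cut at about 13% in these data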;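 note: signal is the Cy5 over europium emission ratio at 671 and 618 nm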
UHRF1 binding: UHRF1 methyl-DNA binding inhibition | Q96T88 | UHRF1 binding to methylated oligo, TR-FRET | inhibition, % at 4.4 µM | 370,000 tested, 0.75% active | AID 687016; in the data active = inhibition above about 21%;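 note: UHRF1 SRA domain binding a hemimethylated CpG hairpin DNA probe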
CASP6 VEID inh: caspase-6 (human) enzyme inhibition. P55212. purified caspase-6, Z-VEID-R110 cleavage fluorescence. inhibition, % at 12.5 µM. 350,000 tested, 0.53% active. AID 686996;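 active = mean inhibition across replicates at least about 35%, with every replicate also reaching that limit, limit read from the data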
Target sequence (P55212 24-179 limits assumed): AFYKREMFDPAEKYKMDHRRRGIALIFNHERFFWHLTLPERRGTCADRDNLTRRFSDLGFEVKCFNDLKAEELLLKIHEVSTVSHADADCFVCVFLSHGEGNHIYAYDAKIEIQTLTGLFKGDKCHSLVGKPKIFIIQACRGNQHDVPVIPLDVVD
Target sequence (P55212 194-293 limits assumed): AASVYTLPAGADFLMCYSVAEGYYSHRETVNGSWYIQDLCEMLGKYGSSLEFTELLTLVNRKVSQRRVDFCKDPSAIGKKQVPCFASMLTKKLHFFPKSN
TDP2 absorb: blocks human TDP2 phosphodiesterase activity | O95551 | recombinant TDP2, T5PNP hydrolysis, p-nitrophenol absorbance 415 nm | inhibition, % at 12.8 µM | 370,000 tested, 0.34% active | AID 720702;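 active = inhibition above the mean of all tested compounds plus 3 SD, set per campaign, cut at about 25% in these data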
Target sequence (O95551 whole entry, looked up): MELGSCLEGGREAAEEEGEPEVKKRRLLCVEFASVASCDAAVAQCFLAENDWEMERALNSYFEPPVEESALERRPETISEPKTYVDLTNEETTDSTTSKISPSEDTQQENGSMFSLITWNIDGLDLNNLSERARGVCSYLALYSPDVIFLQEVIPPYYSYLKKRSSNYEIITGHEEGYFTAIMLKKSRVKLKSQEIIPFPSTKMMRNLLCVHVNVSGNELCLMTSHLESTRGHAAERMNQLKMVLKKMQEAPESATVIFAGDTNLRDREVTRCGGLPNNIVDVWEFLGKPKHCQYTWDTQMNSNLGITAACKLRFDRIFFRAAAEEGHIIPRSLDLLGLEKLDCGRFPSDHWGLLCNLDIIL
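Test system: Human TDP2 enzyme | Reagent: 5 mM T5PNP | Compound dosing: 12.8 µM single point, 1% DMSO | Incubation: Enzyme reaction with compound for 2 h at 37 °C | Technique: p-Nitrophenol epi absorbance | Read-out: % inhibition relative to enzyme-containing and enzyme-free wells | Benchmarks: High control without enzyme, low control DMSO plus TDP2 | Replicates: Singlicate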
NSD2 HMT inh: inhibitors of human histone methyltransferase NSD2; 310,000 tested, 0.54% active; NSD2 peptide methylation, AlphaScreen, 120 min; AID 743445; inhibition, % at 12.5 µM; in the data active = inhibition above about 50%
MBD2 inh: inhibitors of human MBD2 binding to methylated oligonucleotide; Q9UBB5; TR-FRET; inhibition, % at 4.4 µM; 370,000 tested, 0.31% active; AID 686964; in the data active = inhibition above about 13%
Numbers stand for hits. The list is not random: actives were taken first. Their share in the collection is about 1.8%.

Results for CCN(CC)C(=O)c1cccc(-c2csc(C(O)c3ccccc3)n2)c1 (stereo not drawn) ?
LEDGF integ inh: inactive; UHRF1 binding: 22; CASP6 VEID inh: inactive; TDP2 absorb: inactive; NSD2 HMT inh: inactive; MBD2 inh: inactive

How did COCC(=O)N1CC2(C1)[C@H](c1ccc(-c3ccccc3)cc1)[C@@H](CO)N2C(=O)COC do in these assays?
CASP6 VEID inh: inactive

What do the screens show for `C#CC[N+]1(CC#Cc2ccccc2)CCCCC1`?
LEDGF integ inh: inactive; UHRF1 binding: 38.2; CASP6 VEID inh: inactive; TDP2 absorb: inactive; NSD2 HMT inh: inactive; MBD2 inh: inactive

Results for Cc1ccc(-c2cc3c(nn2)-c2ccccc2C3=O)cc1 ?
LEDGF integ inh: inactive; UHRF1 binding: inactive; CASP6 VEID inh: inactive; TDP2 absorb: inactive; NSD2 HMT inh: inactive; MBD2 inh: inactive

What do the screens show for `O=C(NN=C1CCCC1)c1n[nH]c2c1CCC2`?
LEDGF integ inh: inactive; UHRF1 binding: inactive; CASP6 VEID inh: 58.6; TDP2 absorb: inactive; NSD2 HMT inh: inactive; MBD2 inh: inactive

Results for C[C@@H]1CN([C@@H](C)CO)C(=O)c2cc(NC(=O)CCN3CCOCC3)ccc2O[C@H]1CN(C)Cc1ccncc1 ?
CASP6 VEID inh: inactive

What do the screens show for `C[C@@H]1CCCCO[C@@H](CN(C)S(=O)(=O)c2cccs2)[C@@H](C)CN([C@H](C)CO)C(=O)c2cc(NC(=O)CCCN(C)C)ccc2O1`?
CASP6 VEID inh: inactive

What do the screens show for `CC(C)NC(=O)NCC[C@H]1CC[C@@H](NS(=O)(=O)c2ccccc2)[C@@H](CO)O1`?
CASP6 VEID inh: inactive

What do the screens show for `Cc1ccc(S(=O)(=O)N2CCN(C(=O)CCn3nc(C)c(C)c3C)CC2)cc1`?
LEDGF integ inh: inactive; UHRF1 binding: inactive; CASP6 VEID inh: inactive; TDP2 absorb: inactive; NSD2 HMT inh: inactive; MBD2 inh: inactive

What do the screens show for `COc1ccccc1NC(=O)N1CCN(c2ccc3nncn3n2)CC1`?
LEDGF integ inh: inactive; UHRF1 binding: 24; CASP6 VEID inh: inactive; TDP2 absorb: inactive; MBD2 inh: inactive

What do the screens show for `CCCCCCCCCCCC(=O)NC(Cc1ccc(OC)c([N+](=O)[O-])c1)C(=O)O` (stereo not drawn)?
LEDGF integ inh: inactive; UHRF1 binding: inactive; CASP6 VEID inh: inactive; TDP2 absorb: inactive; NSD2 HMT inh: inactive; MBD2 inh: inactive

Results for Cc1ccc(S(=O)(=O)NC(C)C(c2cccs2)N2CCOCC2)cc1 (stereo not drawn) ?
LEDGF integ inh: inactive; UHRF1 binding: 39; CASP6 VEID inh: inactive; TDP2 absorb: inactive; MBD2 inh: inactive

Results for NC(=O)c1c(NC(=O)C2CC=CCC2C(=O)O)sc2c1CCCCC2 (stereo not drawn) ?
LEDGF integ inh: inactive; UHRF1 binding: inactive; CASP6 VEID inh: 52.5; TDP2 absorb: inactive; NSD2 HMT inh: inactive; MBD2 inh: inactive

Results for O=C1CN(C(=O)COC(=O)c2ccco2)c2ccccc2N1 ?
LEDGF integ inh: inactive; UHRF1 binding: inactive; CASP6 VEID inh: inactive; TDP2 absorb: inactive; NSD2 HMT inh: inactive; MBD2 inh: inactive

How did S=C(NC1CCCCC1)N1CCN(Cc2ccccc2)CC1 do in these assays?
LEDGF integ inh: inactive; UHRF1 binding: 21; CASP6 VEID inh: inactive; TDP2 absorb: inactive; NSD2 HMT inh: inactive; MBD2 inh: inactive

Results for CCS(=O)(=O)N1Cc2ccccc2CC1C(=O)Nc1cccc(C)c1 (stereo not drawn) ?
LEDGF integ inh: inactive; UHRF1 binding: 50; CASP6 VEID inh: inactive; TDP2 absorb: inactive; NSD2 HMT inh: inactive; MBD2 inh: inactive

What do the screens show for `O=C(Nc1nc2ccsc2c(=O)s1)c1ccco1`?
LEDGF integ inh: inactive; UHRF1 binding: inactive; CASP6 VEID inh: 36.5; TDP2 absorb: inactive; NSD2 HMT inh: inactive; MBD2 inh: inactive

What do the screens show for `CCc1nnc(NC(=O)CCS(=O)(=O)Cc2ccccc2)s1`?
LEDGF integ inh: inactive; UHRF1 binding: inactive; CASP6 VEID inh: inactive; TDP2 absorb: inactive; NSD2 HMT inh: inactive; MBD2 inh: inactive

Results for Cc1noc(C)c1COc1ccccc1C(=O)NC(C)c1ccc(Cl)cc1 (stereo not drawn) ?
LEDGF integ inh: inactive; UHRF1 binding: 32; CASP6 VEID inh: inactive; TDP2 absorb: inactive; NSD2 HMT inh: inactive; MBD2 inh: inactive

How did CCOC(=O)c1sc(C)c2c(=O)n(Cc3ccc(Cl)cc3)cnc12 do in these assays?
LEDGF integ inh: inactive; UHRF1 binding: inactive; CASP6 VEID inh: 50; TDP2 absorb: inactive; NSD2 HMT inh: inactive; MBD2 inh: inactive

Results for CCCN1C[C@@H](C)[C@@H](OC)CN(C)C(=O)c2ccc(NC(=O)C3CCOCC3)cc2OC[C@@H]1C ?
CASP6 VEID inh: inactive

What do the screens show for `Cc1ccc(CNC(=O)c2ccc(-n3cccc3)cc2)cc1`?
LEDGF integ inh: inactive; UHRF1 binding: 35; CASP6 VEID inh: inactive; TDP2 absorb: inactive; NSD2 HMT inh: inactive; MBD2 inh: inactive

Results for Cc1cccc(N/C=C(\[N+](=O)[O-])S(=O)(=O)c2ccccc2)c1C ?
LEDGF integ inh: inactive; UHRF1 binding: 50; TDP2 absorb: inactive; NSD2 HMT inh: inactive; MBD2 inh: inactive

How did NC(=O)NCC#Cc1ccc2c(c1)[C@]1(C(=O)N2)[C@H](c2ccccc2OCCO)N2[C@H](c3ccccc3)[C@H](c3ccccc3)OC(=O)[C@H]2[C@@H]1C(=O)O do in these assays?
CASP6 VEID inh: inactive

How did Cc1cccc(Nc2ncnc3onc(-c4cccc(Cl)c4)c23)c1C do in these assays?
LEDGF integ inh: inactive; UHRF1 binding: 24; CASP6 VEID inh: inactive; TDP2 absorb: inactive; MBD2 inh: inactive

How did Cc1ccc(SCCNC(=O)/C=C/c2ccccc2Cl)cc1 do in these assays?
LEDGF integ inh: inactive; UHRF1 binding: 27.4; CASP6 VEID inh: inactive; TDP2 absorb: inactive; NSD2 HMT inh: inactive; MBD2 inh: inactive

How did O=C(CN1CCOCC1)N1CC2(C1)[C@H](c1ccccc1)[C@H](CO)N2Cc1ccc(F)cc1 do in these assays?
CASP6 VEID inh: inactive

How did C[C@H]1CN([C@@H](C)CO)C(=O)c2cccc(NS(C)(=O)=O)c2O[C@@H]1CN(C)C do in these assays?
CASP6 VEID inh: inactive

How did Cc1ccc(NC(=O)CCCN2C(=S)NC(C)(C)CC2C)cc1 (stereo not drawn) do in these assays?
LEDGF integ inh: inactive; UHRF1 binding: inactive; CASP6 VEID inh: inactive; TDP2 absorb: inactive; NSD2 HMT inh: inactive; MBD2 inh: inactive

What do the screens show for `COc1ccc(-c2cc(-c3ccc(O)cc3)nc(N)c2C#N)cc1`?
LEDGF integ inh: inactive; UHRF1 binding: inactive; CASP6 VEID inh: inactive; TDP2 absorb: inactive; NSD2 HMT inh: inactive; MBD2 inh: inactive
